According to ChEMBL document CHEMBL4513216, “Probing the Open Global Health Chemical Diversity Library for Multistage-Active Starting Points for Next-Generation Antimalarials” (ACS Infect Dis, 2020):

Assay: Toxicity liver stage against HepG2, at 10uM
Type: cell-based
Design: test concentration 10 uM, cell line HepG2-A16-CD81EGFP
Settings: human, HepG2-A16-CD81EGFP cells; read-out: INHIBITION
Outline: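 Uninfected HepG2-A16-CD81EGFP cells, 3 × 10^3 per well, 1536-well, plated on prespotted compound at 10 μM final, parasite-free screening media added to match infected plates; puromycin 10 μM positive, DMSO 0.5% negative; run in parallel with 48 h PbLuc assay at 37 °C, 5% CO2; viability by CellTiter-Glo luminescence, normalized to controls.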

Compound | cytotoxicity at 10 µM [%]
COc1cccc(CN2CC[C@H](c3nnc(-c4ccco4)o3)C2)c1 | -1.34
CC(=O)N1CCC(NC2(Cc3cc(CC(C)C)on3)COC2)CC1 | 2.8
CCc1c(C)sc2c1c(N)nc(=O)n2CCN1CCCCC1 | 9.49
CC(C)(C)S(=O)(=O)c1ccc(N2CCN(c3ccccc3)CC2)nn1 | -4.81
COC(=O)N1CCc2ccccc2C1C(=O)NCc1cccs1 (stereo unspecified) | -0.634
O=C(C1CCCC1)N1C[C@H]2CNC[C@H]2C1 | 1.47
CN(C)CC(=O)N1CC2(CCN(S(=O)(=O)c3ccccc3)C2)C1 | -6.34
CCS(=O)(=O)N1CCC2(CC(=O)N(c3ccccc3C)C2)C1 (stereo unspecified) | 2.82
CC(C)NC(=O)c1ccc2c(c1)C(c1nc[nH]n1)CN2S(C)(=O)=O (stereo unspecified) | -132
c1cc(CN2CCO[C@@H]3CNC[C@@H]32)co1 | 6.71
CS(=O)(=O)N1CCCC12CCCN(C(=O)c1ccc[nH]1)C2 (stereo unspecified) | -145
CNC(=O)c1cc2c(nc1NC(C)C)CCNCC2 | 0.102
N#Cc1ccc(OC[C@]23COC[C@H]2CN(Cc2ccccn2)C3)nc1 | -0.182
CCOCC(=O)N1CCn2cc(CN(C)Cc3ccco3)nc2C1 | 4.73
Cn1c(=O)c2sccc2n(CC(=O)Nc2cccc(Cl)c2)c1=O | 5.86
COc1cccc2c1ccn2CC(=O)N[C@@H](CCSC)C(=O)O | 3.2
COCCCNC(=O)c1cc(OC)c2ccoc2c1 | 16.9
CCOc1ccc2nc(NC(=O)c3c(C(=O)O)cnn3C)sc2c1 | 6.47
COCCNc1ccc(CC2CCNC2)cn1 (stereo unspecified) | 9.33
CC(=O)N1CCC(Cc2cnc(-c3c(C)nn(C)c3C)cn2)CC1 | -11.8
CNC(=O)C1(C)CCCN(c2cnccn2)C1 (stereo unspecified) | -25.3
CNc1cc(C2CN(Cc3scnc3C)CCO2)nc(C)n1 (stereo unspecified) | -24.7
COCCC(=O)N1CCC(C(=O)c2cc(C)cnc2N)CC1 | -27.7

Compound | cytotoxicity at 10 µM [%]
COCC(=O)N1CCCCC1c1ccnc(Nc2cnccn2)n1 (stereo unspecified) | -24.1
Cc1noc(CN2CCN(C(C)C(=O)NCc3cccs3)CC2)n1 (stereo unspecified) | 17.2
Cc1noc(C)c1CN(C)c1nccc(C(F)(F)F)n1 | -4.73
CC(C)(C)CC(=O)Nc1cnn(-c2ccccc2S(C)(=O)=O)c1 | 3.69
Cc1nncn1CCNC(=O)C1SCCc2sccc21 (stereo unspecified) | 2.96
NC(=O)COc1cccc(Cn2cccn2)c1 | -1.13
COCCOCC1CCN(C(=O)c2ccc3[nH]cnc3c2)C1 (stereo unspecified) | -5.73
CN(Cc1cnn(C)c1)C(=O)Nc1cccnc1-n1cccn1 | -1.32
Cc1noc(OCC(=O)N2CCCCC2C)n1 (stereo unspecified) | 0.714
Cc1ccc(S(=O)(=O)N2CCOCC2C#N)c(F)c1 (stereo unspecified) | 9.78
COc1cccc(-c2cc(NCc3nccn3C)n(C)n2)c1 | 0.684
O=C(NCc1cc(F)cc(Br)c1)C1(O)CCSCC1 | 3.6
Cc1ccnc(NC(=O)c2ccc(F)c(S(=O)(=O)NC3CC3)c2)c1 | 10.4
Cc1ccc(C(=O)N(Cc2ccc(F)cc2F)C2CC2)c(=O)[nH]1 | -2.01
CCc1nc(CCNC(=O)NC2CC(=O)N(C(C)(C)C)C2)cs1 (stereo unspecified) | -1.51
CC(C)(C)NC(=O)CN1CCCN(Cc2cc(C#N)ccc2F)CC1 | -4.62
CCN(CC)c1ccc(NC(=O)N2CCc3sccc3C2)cn1 | -5
CC(Nc1cccc(COCc2ccco2)c1)C(=O)NC(N)=O (stereo unspecified) | -5.65
COc1cc(F)ccc1N(C)Cc1ccncc1 | -3.64
CCS(=O)(=O)CCN(CC1CCCO1)C1CCCC1 (stereo unspecified) | -3.52
CC(C)N(Cc1cnn(C)c1)CC1CCCN(S(C)(=O)=O)C1 (stereo unspecified) | -21.4
Cc1nc(Cn2cc(I)cc(C)c2=O)oc1C | 0.939
Cc1ccc(NCc2ncc(C(C)(C)C)o2)c(Cl)c1 | -15.4

Compound | cytotoxicity at 10 µM [%]
CCC1CN(C(=O)COc2ccc(C(=O)NC3CC3)cc2)CCO1 (stereo unspecified) | -4.39
O=S(=O)(Nc1ncccc1F)c1cc(Cl)cc2c1OCC2 | 1.6
O=C(c1c[nH]c2ccccc2c1=O)N1CCSCC1 | -5.63
CCSc1cncc(N2CCC(C(=O)NC(C)C(C)C)CC2)n1 (stereo unspecified) | -1.81
COc1ccc(CCNC(=O)NC2CCCC2)cc1OC | -10.9
Cc1cnn(CC2CN(CCS(=O)(=O)c3ccccc3)CCO2)c1 (stereo unspecified) | -3.08
Cc1cc(NC(=O)NCCc2cccs2)n(C)n1 | 14.8
CCc1noc(C(C)N2CCN(c3ccc(C#N)cn3)CC2)n1 (stereo unspecified) | 4.78
COCC1CN(C(=O)Cc2ccccn2)Cc2cn(CC3CC3)nc21 (stereo unspecified) | -1.32
CCc1c(C)nc(C)nc1N1C[C@@H](CN(C)CCN(C)C)[C@@H](CO)C1 | -2.07
N[C@@H]1CCN(Cc2ccc(-c3nc(-c4cccnc4)cc(=O)[nH]3)cc2)C1 | 9.48
COc1ccnc(N2Cc3cnc(C(C)(C)C)nc3C2)n1 | -9.85
O=C1N(CCc2ccccc2)CCCC1(O)CNCc1ccc(F)cc1 (stereo unspecified) | -1.24
CC(C)c1nc(N2CCC(N3CCCC(O)C3)CC2)c2cnn(C)c2n1 (stereo unspecified) | -127
Nc1cnc(-c2cccc3ccnn23)cn1 | -1.7
CCC(Nc1nccc(C2CCCC2)n1)c1ncccc1C (stereo unspecified) | -130
COCCn1ccnc1C1CCCN(C(=O)c2ccccc2C#N)C1 (stereo unspecified) | -0.675
CC(C)(C)c1ncc2c(n1)CN(C(=O)C(C)(C)n1cccc1)C2 | -120
COC(=O)[C@@H]1C[C@@H](NC(=O)CN2C(=O)N(C)Cc3ccccc32)CN1C | -2.62
Cc1ccc(C#N)c(N2CCC3(CCC(=O)N(CC(N)=O)C3)CC2)n1 | 0.845
O=C(c1ccsc1)N1CCc2c(nc(-c3ccncc3)[nH]c2=O)C1 | -1.67
CC(=O)c1ccc(N2CCC3(CCC(=O)N(C4CC4)C3)CC2)nc1 | 4.36
CC(NC(=O)c1coc(COc2cccc(F)c2)n1)c1nnc(N)s1 (stereo unspecified) | -144

Compound | cytotoxicity at 10 µM [%]
Cn1c(CN2CCCCC2)nnc1C1CCCN(C(=O)CCC(N)=O)C1 (stereo unspecified) | 3.94
COc1cc(NCC(O)CN2CCCCCC2)ncn1 (stereo unspecified) | 2.8
CN(CCO)c1nc(-c2ccccn2)nc2c1CCNC2 | -4.12
CCN(CCc1nc2cc(C)ccc2[nH]1)C(=O)[C@@H](N)Cc1c[nH]cn1 | -3.78
COc1cc(F)c(CN2CCN(CC(C)C)C(=O)C2C)cc1OC (stereo unspecified) | 1.63
CSCc1noc(CNC(=O)C2CCN(C(=O)C3CCCC3)CC2)n1 | 9.98
CN(C)[C@H]1CN(C(=O)c2ccc3sc4c(c3c2)CCNC4=O)C[C@@H]1O | -5.38
CCN1CCN(C[C@@H]2CN(c3ncccc3Cl)C[C@@H]2CO)CC1 | -4.81
CC1CCN(CCNC(=O)c2ccn(-c3ccccc3)n2)CC1 | -5.99
Cc1cc(C)n(CC2CCCN2Cc2ncc(C(C)(C)C)o2)n1 (stereo unspecified) | -1.64
Cc1nc(C2CCCN2C(=O)CCCn2cccn2)no1 (stereo unspecified) | -4.77
Cc1ncsc1C(=O)NCCc1cccs1 | -15.3
CCc1noc(C)c1C(=O)NCC(c1ccc(C)cc1)N(C)C (stereo unspecified) | -5.57
CN(C)c1ccc(CNC(=O)Nc2ccc(S(C)(=O)=O)nc2)cc1 | -2.48
Cc1ccc(NC2CCN(C(=O)c3cc(C)no3)CC2)nn1 | -11.6
COCC(c1cccc(C(F)(F)F)c1)N(C)C(=O)c1cnccn1 (stereo unspecified) | -11.7
CN(CC(=O)N1CCCC1c1cnn(C)c1)Cc1ccccc1 (stereo unspecified) | -4.38
CCc1ncc2c(n1)CN(CC(=O)Nc1cc(C)no1)CC2 | -16.9
CC(C)c1nc(CN(C)C2CCN(Cc3nnc(C4CC4)o3)C2)no1 (stereo unspecified) | 5.87
c1ccc(CCCN2CCCC2Cn2cncn2)cc1 (stereo unspecified) | -0.121
CC(C)CCOCCNC(=O)Nc1ccc(F)c(C(N)=O)c1 | -11.6
Cc1cc(C)n(C2CCCN(C(=O)CCOc3cccc(F)c3)C2)n1 (stereo unspecified) | -5.56
Cc1cccnc1NC(=O)NC(C)Cn1cccn1 (stereo unspecified) | -6.8

Compound | cytotoxicity at 10 µM [%]
O=C(Cn1nc(-c2ccc(F)cc2)oc1=O)NCc1ccc(F)cc1 | 4.13
O=C(Nc1cnn(CCN2CCOCC2)c1)c1ccccn1 | -14.5
Cc1ccc(-c2nc(CN3CCn4c(nnc4C4CC4)C3)co2)cc1 | 5.17
Cc1cnn(CCNCc2cccnc2)c1 | -0.265
CN1[C@@H](C(=O)NCC2CC2)C[C@H]2CN(Cc3cccc(C#N)c3)C[C@H]21 | -8.22
O=C(NC1CCC1)[C@@H]1CCO[C@@H]2CCN(C3CCCC3)C[C@H]21 | 9.05
CNC(=O)N1CCc2cc(C(=O)N(C)C)c(NCC3CC3)nc2CC1 | -0.395
Cn1ccc(C(=O)N2CCOC3(COCCN(CC4CC4)C3)C2)n1 (stereo unspecified) | 7.61
CN1CCO[C@H]2CN(C(=O)c3ccncc3F)C[C@H]21 | -141
CC(=O)N1CCC[C@@H](NCc2c[nH]c3ccccc23)[C@@H]1c1ccc(C)s1 | -39
Cc1ccc(CN2CCC3(CC2)CC3CN(C)Cc2cccnc2)o1 (stereo unspecified) | -3.76
O=S(=O)(C1CC1)N1CCOCC2(CCN(c3ccccn3)C2)C1 (stereo unspecified) | 12.9
COCCN1CCC2(COCc3c(C)nc(N4CCOCC4)nc32)C1 (stereo unspecified) | -130
COCCN1C[C@@H]2[C@@H](OC)CCN(C(=O)Cc3ccccc3)[C@@H]2C1 | 3.5
CN1CCN(Cc2cccnc2)C2(CCN(Cc3ccoc3)C2)C1=O (stereo unspecified) | -2.4
Cc1ccc(C(=O)N2C[C@H]3CC[C@@H](C2)N(CC2CCC2)C3)s1 | -4.2
CC(C)c1ccc(NS(=O)(=O)C=c2[nH]c(=O)n3cccc3c2=O)cc1 | -4.55
O=C(C1CCOCC1)N1C[C@H]2CC(OCc3ccccc3)C[C@H]2C1 (stereo partly specified) | -5.59
O[C@@H]1CC(CNCc2ccc(Cl)cc2)(COc2cccnc2)C[C@@H]1O (stereo partly specified) | -2.23
